The source of these data is PubChem BioAssay.

As usually defined, the viability is a read-out of living cells in per cent, often relative to untreated cells. The term inhibition denotes the change of the read-out against control, counted positive when it falls.

Experiment [1] can be described thus: SK-BR-3 cell growth inhibitors, pilot screen, 24 h, human (AID 572).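 Also: compound exposure lasted between 18 and 24 h rather than exactly 24 h; 100% = carrier-treated control wells.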 The conditions noted are these: SK-BR-3 viability, CellTiter-Glo luminescence, at 10 µM, stronger effect = lower value. For orientation: Cellular ATP, detected with luciferase, serves as a proxy for viable cell number.
Experiment [2] can be described thus: HUVEC growth inhibition – cell-based, human, primary screen (AID 575;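 active = viability at or below 30% in both replicate assays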;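 also: 100% = median of untreated cell wells with 0.1% DMSO on each plate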). The conditions noted are these: HUVEC proliferation, CellTiter-Glo luminescence, 72 h; at 10 µM; stronger effect = lower value. The procedure, abridged:
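Test system – primary HUVEC, no more than 12 passages · Dosing – one dose, 10 µM final, 0.1% DMSO · Times – 72 h treatment at 37 °C · Measured by – ATP-based CellTiter-Glo luminescent read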

Experiment [3] in a line: growth inhibitors of H69AR lung tumor, primary screen, human, duplicate replicates (AID 580;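 active = viability at or under a set limit in both replicates, limit being median viability minus 3 SD, cut at about 48% in these data, passing the limit was not always enough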;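 also: 100% = mean luminescence of untreated wells and 0% = no signal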). The conditions noted are these: H69AR lung tumor cells viability, ATP luminescence, 72 h; at 10 µM; stronger effect = lower value.
A short description of experiment [4]: reversal of MRP1-mediated doxorubicin resistance, pilot screen, H69AR cells, doxorubicin co-treatment (AID 601;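 active = viability loss from added drug above about 55%, and viability with drug at most 40%, in both replicates, limit read from the data, passing the limit was not always enough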). The following applies: CellTiter-Glo, 72 h, at 10 µM; for differential viability (reversal): stronger effect = higher value.
Experiment [5] can be described thus: 384-well plate pilot, post-Golgi transport modulator project, inhibition of yeast transport mutant growth (AID 636; in the data active = inhibition above about 31%). The conditions noted are these: absorbance 615 nm, about 18 h, stronger effect = higher value.
The nature of experiment [6]: growth suppression of yeast trafficking mutant, preliminary HTS, modulators of trafficking downstream of Golgi apparatus project, 1536-format plate, OD 615 nm (AID 637; in the data active = inhibition above about 30%). The conditions noted are these: yeast transport mutant growth, absorbance 615 nm, 18 h; stronger effect = higher value.
Setting [7] is: H69AR cells + 2 uM doxorubicin, measured here: viability with 2 uM doxorubicin, stronger effect = lower value.
The mark [8] stands for this setting: H69AR cells, compound alone cytotoxicity.

Calls of active or inactive are those of the source.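 The calls were made as follows, unless noted: active = viability at or below 10% of carrier control in both of two separate runs; inconclusive = viability at or below 10% in only one of the two runs; inactive = the rest.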 Peptide text beside a SMILES is read from it. * marks the point of attachment. Boc = CC(C)(C)OC(=O)*

In the case of `Cc1ccc(N(C(C)C(=O)Nc2ccc(S(=O)(=O)N3CCOCC3)cc2)S(C)(=O)=O)cc1` (centres undefined), the viability in experiment [1] is 87% (inactive); in experiment [2], 106% (inactive); in experiment [3], 99.8% (inactive); in experiment [4] (setting [7]), 106%; in experiment [4] (setting [8]), 99.8%. Besides, the differential viability (reversal) in experiment [4] (H69AR cells + 2 uM doxorubicin) is -6.04% (inactive). Besides, the inhibition in experiment [5] is -6.3% (inactive); in experiment [6], -7.9% (inactive).
On to `CCCCOc1ccc(C(=O)Nc2ccc(N3CCN(C(C)=O)CC3)cc2)cc1`, for which the viability in experiment [1] is 81% (inactive); in experiment [2], 88.8% (inactive); in experiment [3] it was 94.4% (inactive); in experiment [4] (setting [7]), 106%; in experiment [4] (setting [8]) it was 94.4%. The differential viability (reversal) in experiment [4] (H69AR cells + 2 uM doxorubicin) is -11.3% (inactive). The figures for the inhibition in experiment [5] and in experiment [6] were -1.78% (inactive) and 0.91% (inactive), respectively.
Turning to `CC(=O)Nc1ccc(S(=O)(=O)N(C2=NCC(C)S2)c2ccccc2)cc1` (centres undefined), the viability in experiment [1] was 85% (inactive); in experiment [2], 80.3% (inactive); in experiment [3], 91.7% (inactive); in experiment [4] (setting [7]) it was 89.8%; in experiment [4] (setting [8]) it was 91.7%. For the same molecule, in experiment [4] (H69AR cells + 2 uM doxorubicin), the differential viability (reversal) is 1.89% (inactive). Moreover, the values for the inhibition in experiment [5] and in experiment [6] were -2.47% (inactive) and -4.35% (inactive), respectively.
As for `CC(C)CC(NC(=O)OC(C)(C)C)C(=O)NC(C(=O)N1CCCC1C(N)=O)C(C)C` (stereo not drawn) (Boc-Leu-Val-Pro-NH2; configuration not given here), the viability in experiment [1] is 103% (inactive); in experiment [2] it was 101% (inactive); in experiment [3] it was 111% (inactive); in experiment [4] (setting [7]), 93.8%; in experiment [4] (setting [8]), 111%. Further, in experiment [4] (H69AR cells + 2 uM doxorubicin), the differential viability (reversal) is 17.5% (inactive). Besides, the inhibition in experiment [5] is 0.78% (inactive); in experiment [6], -4.1% (inactive).
Consider `COc1cccc(NS(=O)(=O)c2ccc3[nH]cc(C(=O)NC4CC4)c(=O)c3c2)c1`, for which the viability in experiment [1] is 101% (inactive); in experiment [2], 70.3% (inactive); in experiment [3], 70.1% (inactive); in experiment [4] (setting [7]), 85.7%; in experiment [4] (setting [8]), 70.1%. Besides, in experiment [4] (H69AR cells + 2 uM doxorubicin), the differential viability (reversal) is -15.6% (inactive). Moreover, the values for the inhibition in experiment [5] and in experiment [6] were -1.04% (inactive) and 2.13% (inactive), respectively.
On to `COc1cccc2c(=O)cc(C)n(CC(=O)Nc3ccc(C)c(C)c3)c12`, for which the viability in experiment [1] is 105% (inactive); in experiment [2], 84.5% (inactive); in experiment [3] it was 95.5% (inactive); in experiment [4] (setting [7]) it was 82.1%; in experiment [4] (setting [8]), 95.5%. In addition, the differential viability (reversal) in experiment [4] (H69AR cells + 2 uM doxorubicin) was 13.4% (inactive). The inhibition in experiment [5] is -8.4% (inactive); in experiment [6], -2.91% (inactive).
As for `O=C(NC1=NCCS1)c1ccc2c(c1)C(=O)N(Cc1ccco1)C2=O`, the viability in experiment [1] is 85% (inactive); in experiment [2], 94% (inactive); in experiment [3], 93.6% (inactive); in experiment [4] (setting [7]), 91.8%; in experiment [4] (setting [8]), 93.6%. Also, the differential viability (reversal) in experiment [4] (H69AR cells + 2 uM doxorubicin) was 1.83% (inactive). The results for the inhibition in experiment [5] and in experiment [6] were -7.26% (inactive) and 4.73% (inactive), respectively.
In the case of `COc1ccc(N2CCN(C(=O)Cc3ccc(-n4c(=O)[nH]c5ccccc5c4=O)cc3)CC2)cc1`, the viability in experiment [1] is 103% (inactive); in experiment [2], 75.8% (inactive); in experiment [3], 94.7% (inactive); in experiment [4] (setting [7]), 91.5%; in experiment [4] (setting [8]) it was 94.7%. In addition, in experiment [4] (H69AR cells + 2 uM doxorubicin), the differential viability (reversal) is 3.2% (inactive). For the same molecule, the results for the inhibition in experiment [5] and in experiment [6] were 0.26% (inactive) and -3.11% (inactive), respectively.
Consider `COc1cccc(-c2csc(N3CCN(CC(=O)Nc4ccc5c(c4)OCO5)CC3)n2)c1`, for which the viability in experiment [1] was 106% (inactive); in experiment [2], 78.9% (inactive); in experiment [3] it was 80.3% (inactive); in experiment [4] (setting [7]), 81.5%; in experiment [4] (setting [8]) it was 80.3%. In experiment [4] (H69AR cells + 2 uM doxorubicin), the differential viability (reversal) is -1.21% (inactive). Also, the inhibition in experiment [5] is -2.34% (inactive); in experiment [6], 0% (inactive).
Take `COc1cccc(NC(=O)C2CCCN2C(=O)Nc2cccc(F)c2)c1` (centres undefined): the viability was 96% (inactive) in experiment [1]; 103% (inactive) in experiment [2]; 103% (inactive) in experiment [3]; 94% in experiment [4] (setting [7]); 103% in experiment [4] (setting [8]). In experiment [4] (H69AR cells + 2 uM doxorubicin), the differential viability (reversal) was 8.87% (inactive). For the same molecule, the values for the inhibition in experiment [5] and in experiment [6] were -3.7% (inactive) and -3.06% (inactive), respectively.
`C=CCc1ccccc1OCC(O)CN1CCN(Cc2ccc3c(c2)OCO3)CC1` (centres undefined): the viability is 101% (inactive) in experiment [1]; 73.8% (inactive) in experiment [2]; 70.1% (inactive) in experiment [3]; 76% in experiment [4] (setting [7]); 70.1% in experiment [4] (setting [8]). In experiment [4] (H69AR cells + 2 uM doxorubicin), the differential viability (reversal) is -5.96% (inactive). The figures for the inhibition in experiment [5] and in experiment [6] were 59.1% (active) and 58.4% (active), respectively.
Consider `CC(=O)Nc1ccc(NC(=O)Cn2cc3c(n2)CCC(C)C3)cc1` (centres undefined), for which the viability in experiment [1] is 108% (inactive); in experiment [2], 103% (inactive); in experiment [3], 90.6% (inactive); in experiment [4] (setting [7]) it was 94.6%; in experiment [4] (setting [8]), 90.6%. For the same molecule, the differential viability (reversal) in experiment [4] (H69AR cells + 2 uM doxorubicin) is -4.05% (inactive). The inhibition in experiment [5] is -8.24% (inactive); in experiment [6] it was -8.73% (inactive).
Consider `CCN(CC)C(=O)CSC1=C(C#N)C(c2ccco2)C(C(=O)OCCOC)=C(C)N1` (centres undefined), for which the viability is 116% (inactive) in experiment [1]; 101% (inactive) in experiment [2]; 78% (inactive) in experiment [3]; 71.6% in experiment [4] (setting [7]); 78% in experiment [4] (setting [8]). The differential viability (reversal) in experiment [4] (H69AR cells + 2 uM doxorubicin) is 6.37% (inactive). Further, the inhibition in experiment [5] is -6.16% (inactive); in experiment [6], 2.58% (inactive).
`O=C(CSc1nc2ccccc2o1)NC(=O)NCc1ccco1`: the viability in experiment [1] is 92% (inactive); in experiment [2], 96.3% (inactive); in experiment [3] it was 89.3% (inactive); in experiment [4] (setting [7]) it was 86.1%; in experiment [4] (setting [8]), 89.3%. In experiment [4] (H69AR cells + 2 uM doxorubicin), the differential viability (reversal) was 3.28% (inactive). In addition, the inhibition in experiment [5] was -3.51% (inactive); in experiment [6] it was -1.27% (inactive).
As for `COc1ccc(CNCC(=O)Nc2cc(C)nn2-c2nc(C)cc(C)n2)cc1OC`, the viability was 98% (inactive) in experiment [1]; 51.1% (inactive) in experiment [2]; 11.9% (active) in experiment [3]; 70.1% in experiment [4] (setting [7]); 11.9% in experiment [4] (setting [8]). Also, the differential viability (reversal) in experiment [4] (H69AR cells + 2 uM doxorubicin) was -58.3% (inactive). For the same molecule, the inhibition in experiment [5] is -2.99% (inactive); in experiment [6], 1.15% (inactive).
Regarding `Cc1cccc(C(=O)N(C)c2nnc(-c3ccncc3)s2)c1`, the viability in experiment [1] is 98% (inactive); in experiment [2] it was 92.5% (inactive); in experiment [3] it was 85.8% (inactive); in experiment [4] (setting [7]), 89.4%; in experiment [4] (setting [8]), 85.8%. Further, in experiment [4] (H69AR cells + 2 uM doxorubicin), the differential viability (reversal) was -3.53% (inactive). Moreover, the values for the inhibition in experiment [5] and in experiment [6] were -0.41% (inactive) and 24.7% (inactive), respectively.
For the molecule `CNC(=O)NCCN1CCCC1=O`, the viability in experiment [1] was 110% (inactive); in experiment [2], 112% (inactive); in experiment [3], 102% (inactive); in experiment [4] (setting [7]) it was 87.5%; in experiment [4] (setting [8]), 102%. Moreover, in experiment [4] (H69AR cells + 2 uM doxorubicin), the differential viability (reversal) is 14.5% (inactive). Further, the inhibition in experiment [5] is -5% (inactive); in experiment [6], -3.09% (inactive).
Consider `Cc1ccc(S(=O)(=O)N2CCN(C(=O)c3cc(=O)[nH]c4ccccc34)CC2)c(C)c1`, for which the viability in experiment [1] was 66% (inactive); in experiment [2], 82.8% (inactive); in experiment [3], 83.3% (inactive); in experiment [4] (setting [7]), 79.8%; in experiment [4] (setting [8]), 83.3%. Further, the differential viability (reversal) in experiment [4] (H69AR cells + 2 uM doxorubicin) was 3.45% (inactive). Further, the inhibition was -9.04% (inactive) in experiment [5] and 2.74% (inactive) in experiment [6].
